Sampled rows, rich in hits. Any-hit rate of the full collection: about 2.1%.
APJ ag: APJ receptor agonism | P35414 | CHO-K1 APJ PathHunter beta-arrestin, luminescence; 0% DMSO wells, 100% apelin | activation, % at 20 µM | 0.11% of 330,000 active | AID 2520;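 active = activation more than six SD over the plate average, tested at 20 µM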;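 note: 0% = DMSO alone and 100% = apelin-13 at 10 nM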
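assay system = CHO-K1 APJ beta-arrestin complementation cell line | input = cell density 1000 per well | dosing = compound 20 µM once, DMSO 1% | timing = compound 90 min 25 °C, reagent 1 h | measured by = luminescence from split beta-galactosidase complementation, Galacton Star/Emerald II substrate | read-out basis = APJ agonist activity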
m5-HT2A agonist: agonists of mouse serotonin 5-HT2A receptor (HTR2A). P35363. CHO-K1 mHTR2A beta-arrestin complementation, luminescence; percent of 30 µM serotonin response. activation, % at 7.6 µM. 0.66% of 360,000 active;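 active = activation above a run cutoff, the mean activation of all tested compounds plus 3 SD, cut at about 14% in these data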;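 note: 0% = plate median of compound wells and 100% = 30 µM serotonin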
CXCR6 inh: inhibitors of human CXCR6 receptor; CHO-K1 PathHunter CXCR6 beta-arrestin, luminescence; inhibition, % at 20 µM; 0.36% of 360,000 active; in the data active = inhibition above about 34%, passing the limit was not always enough;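 note: antagonist mode with CXCL16 agonist at 10 nM final; 0% = 10 nM CXCL16 with DMSO and 100% = unstimulated wells without agonist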
CCR6 antagonist: CCR6 (human) receptor antagonism; P51684; CHO-K1 CCR6 PathHunter beta-arrestin, luminescence, CCL20-stimulated; inhibition, % at 20 µM; 0.49% of 340,000 active;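 active = compounds whose inhibition of the agonist-driven luminescence signal at 20 µM reaches about 50%, limit read from the data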;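 note: cells stimulated with CCL20 at 14 nM final; plate controls were DMSO with CCL20 for no effect and DMSO without agonist for full effect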
APJ antagonist: APJ receptor antagonism | P35414 | CHO-K1 APJ beta-arrestin complementation, luminescence | inhibition, % at 20 µM | 0.32% of 330,000 active | AID 2521;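 active = inhibition above about 40% at 20 µM, limit read from the data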;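 note: cells challenged with 10 nM apelin-13 agonist together with compound; plate controls were apelin-13 plus DMSO wells for no effect and DMSO wells lacking apelin-13 for full effect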
EBI2 antag: EBI2 (human) antagonism. P32249. EBI2 beta-arrestin recruitment, luminescence, 7a,25-OHC stimulated. inhibition, % at 5 µM. 0.81% of 360,000 active. AID 651636; in the data active = inhibition above about 38%;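 note: enzyme fragment complementation signal reports receptor beta-arrestin coupling in cells; 0% = agonist plus DMSO wells and 100% = wells without agonist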
Target sequence (P32249 whole entry, looked up, the tested form may be a part): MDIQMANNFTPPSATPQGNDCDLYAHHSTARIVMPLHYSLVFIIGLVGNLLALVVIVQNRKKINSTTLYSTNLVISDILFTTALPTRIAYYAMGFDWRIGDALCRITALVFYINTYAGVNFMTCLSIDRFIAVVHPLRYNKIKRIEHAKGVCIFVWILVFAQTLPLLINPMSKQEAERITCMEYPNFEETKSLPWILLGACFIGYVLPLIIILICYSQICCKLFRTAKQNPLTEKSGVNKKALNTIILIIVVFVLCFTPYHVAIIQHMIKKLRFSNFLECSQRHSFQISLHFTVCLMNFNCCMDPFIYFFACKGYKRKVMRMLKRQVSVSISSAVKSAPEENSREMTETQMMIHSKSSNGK
OPRM1 ag: OPRM1 agonism in mouse HTR2A counterscreen; shares compounds with m5-HT2A agonist; U2OS OPRM1 beta-arrestin PathHunter, luminescence; DMSO 0%, DAMGO 9.3 µM 100%; activation, % at 9.3 µM; 5.3% of 2,300 active; AID 624380;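 active = mean activation above the mean of DMSO-only wells plus 3 SD, cut at about 0.5% in these data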
HTR2A ag conf: confirmation of mouse HTR2A serotonin receptor agonists; shares compounds with m5-HT2A agonist; AID 624381; CHO-K1 PathHunter beta-arrestin recruitment, luminescence; DMSO 0%, 30 µM serotonin 100%; activation, % at 7.6 µM; 19% of 2,300 active;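 active = mean activation across triplicates above the hit threshold derived in the original primary screen, cut at about 15% in these data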
Active calls of the source: *; . = not tested or not shown.

SMILES	APJ ag	m5-HT2A agonist	CXCR6 inh	CCR6 antagonist	APJ antagonist	EBI2 antag	OPRM1 ag	HTR2A ag conf
CCN=C1SC(CC(=O)NC2CCCCC2)C(=O)N1CC (stereo not given)	0	-5	1	-3	14	1	.	.
COC(=O)C1=CN(Cc2ccc(C)cc2)C=C(C(=O)OC)C1c1ccc(F)c(F)c1	-3	9	12	6	-1	-23	.	.
COc1cccc(C2N(c3cccc(Cl)c3)C(=O)C3CCCN32)c1OC (stereo not given)	-2	17*	3	8	-24	8	-1	1
c1ccc(N2CCN(c3ccccc3)C2c2cccnc2)cc1	-5	5	5	15	-7	2	.	.
ClCc1c2ccccc2cc2ccccc12	9	-4	-16	4	-2	-4	.	.
O=P(NC1CCCCC1)(c1ccccc1)c1ccccc1	.	-5	-1	6	.	1	.	.
Cc1ccc(C)c(CN2CCN(c3ncccn3)CC2)c1	-4	17*	8	7	9	6	0	62*
O=C(NCCc1ccccc1)C(=O)c1c(-c2ccccc2)[nH]c2ccccc12	-2	-3	-7	-1	9	1	.	.
CC(C)CC(NC(=O)C1CCCN1C(=O)OC(C)(C)C)C(=O)NCC(N)=O (stereo not given)	.	7	2	9	.	4	.	.
COc1cccc(CN2CCCC(C(=O)c3ccc4c(c3)OCO4)C2)c1O (stereo not given)	-1	-2	-15	12	18	-9	.	.
Nc1ccc(N2CCN(c3ccc(F)cc3)CC2)cc1	-2	-2	2	-4	-13	-3	.	.
C#CCN(C[C@@H]1[C@@H](OC(=O)NCC2CCCCC2)[C@@H](OC(=O)NCC2CCCCC2)Cn2c(=O)ccc(=O)n21)S(=O)(=O)c1ccc(C)cc1	.	27*	-8	.	.	81*	0	35*
O=C(CN1CCN(c2ccccn2)CC1)Nc1ccc(Oc2ccccc2)cc1	2	33*	3	11	3	0	-1	92*
O=C(CCl)NCCCCCCCCCNC(=O)CCl	1	4	1	-9	-2	-8	.	.
COc1ccccc1NS(=O)(=O)c1cccc(C(=O)NNC(=O)c2ccc(O)c(Cl)c2)c1	4	16*	-10	2	24	-4	0	-3
COc1ccc(Cn2nnnc2C(c2ccccn2)N2CCN(c3cc(Cl)ccc3C)CC2)cc1 (stereo not given)	-1	1	7	19	-5	14	.	.
Cc1cccc(NC(=O)c2cc3c(=O)n4ccccc4nc3n(CC(C)C)c2=N)c1	0	15*	9	29	-40	8	0	2
CC(C)/C=C1\CCCCC1N(C)C(=O)NC(C)C (stereo not given)	-5	28*	5	2	4	16	-1	-6
Cc1occc1C(=O)N1CCN(c2ccc(Cl)c(Cl)c2)CC1	1	36*	-20	-5	-9	15	0	13
O=C1OC(N2CCN(c3ccccn3)CC2)c2ccccc21 (stereo not given)	0	15*	0	2	0	-1	-1	23*
C=CCSC1=NC(N)=C(C#N)C2(CCCCC2)C1C(N)=O (stereo not given)	-4	1	3	21	-7	2	.	.
CC(C)(C)c1ccc(Cc2n[nH]c(=S)[nH]c2=O)cc1	-3	15*	-8	10	9	-1	-1	-4
COc1cc(/C=N/NC(=O)c2nc(-c3ccccc3)n(-c3ccccc3)n2)ccc1O	-1	-4	-4	8	-25	6	.	.
CC(=O)c1ccc(NC(=O)CCNS(=O)(=O)c2cccc3nonc23)cc1	-1	36*	-5	2	1	-8	-1	-4

Source: PubChem
